Structures are written as SMILES. Converted amounts (≈) assume the structure as drawn. The source made the active and inactive calls. The calls are words filed in the database; no cut-off is given here. Bounds are passed on as bounds.

The results in this text go back to ChEMBL document CHEMBL4265993, “Antibacterial Cyclic Lipopeptide Enamidonins with an Enamide-Linked Acyl Chain from a Streptomyces Species” (2018).

Type in all cases: functional
The test system of experiment [1] is Staphylococcus aureus. The experiment in a line: Antibacterial activity against methicillin-resistant Staphylococcus aureus CCARM 3167 after 24 hrs by two-fold serial dilution method. To be noted: CCARM 3167, 24 h. In a few lines:
(§1)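 MIC by broth microdilution. Bacteria were grown to mid-log phase in appropriate growth media and seeded into 96-well plates at 10^5 cells/mL. Compounds, with ciprofloxacin as reference, were prepared in DMSO and tested as serial 2-fold dilutions. MICs were determined in triplicate.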

In experiment [2] the test system is Staphylococcus aureus. The experiment in a line: Antibacterial activity against methicillin-resistant Staphylococcus aureus CCARM 3506 after 24 hrs by two-fold serial dilution method. To be noted: CCARM 3506, 24 h. In a few lines:
as §1

The subject of experiment [3] is Staphylococcus aureus. The experiment in a line: Antibacterial activity against quinolone-resistant Staphylococcus aureus CCARM 3505 after 24 hrs by two-fold serial dilution method. Particulars: CCARM 3505, 24 h. In a few lines:
as §1

The test system of experiment [4] is Staphylococcus aureus. Description: Antibacterial activity against quinolone-resistant Staphylococcus aureus CCARM 3519 after 24 hrs by two-fold serial dilution method. To be noted: CCARM 3519, 24 h. Summed up:
as §1

The test system of experiment [5] is Staphylococcus aureus. Description: Antibacterial activity against Staphylococcus aureus RN4220 after 24 hrs by two-fold serial dilution method. To be noted: RN4220, 24 h. In a few lines:
(§2)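 Broth microdilution MIC. Bacteria grown to mid-log phase in appropriate media and seeded in 96-well microtiter plates at 10^5 cells/mL. Treated with serial 2-fold dilutions of compounds prepared in DMSO, with ciprofloxacin as the reference drug. MIC determined in triplicate.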

A further experiment deals with Streptococcus pneumoniae. The experiment in a line: Antibacterial activity against Streptococcus pneumoniae KCTC 5412 after 24 hrs by two-fold serial dilution method. To be noted: KCTC 5412, 24 h. Summed up: as §2
In the next experiment the test system is Enterococcus faecalis. The experiment in a line: Antibacterial activity against Enterococcus faecalis KCTC 5191 after 24 hrs by two-fold serial dilution method. To be noted: KCTC 5191, 24 h. In a few lines: as §2
Experiment [6] has as its system Bacillus subtilis. The experiment in a line: Antibacterial activity against Bacillus subtilis KCTC 1021 after 24 hrs by two-fold serial dilution method. To be noted: KCTC 1021, 24 h. In a few lines:
as §2

In the next experiment the test system is Acinetobacter baumannii. The experiment in a line: Antibacterial activity against Acinetobacter baumannii KCTC 2508 after 24 hrs by two-fold serial dilution method. Particulars: KCTC 2508, 24 h. In a few lines:
as §2

The test system of another experiment is Escherichia coli. Description: Antibacterial activity against Escherichia coli CCARM 1356 after 24 hrs by two-fold serial dilution method. To be noted: CCARM 1356, 24 h. Summed up:
as §2

The subject of another experiment is Pseudomonas aeruginosa. Description: Antibacterial activity against Pseudomonas aeruginosa KCTC 2004 after 24 hrs by two-fold serial dilution method. To be noted: KCTC 2004, 24 h. Summed up:
as §2

Experiment [7] concerns Bacillus subtilis. Description: Antibacterial activity against Bacillus subtilis assessed as diameter of inhibition zone after 24 hrs by disk diffusion method. Summed up: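 Disk diffusion. B. subtilis colonies cultured 24 h at 28 °C were suspended in sterile distilled water and inoculated onto nutrient agar. A 6 mm i.d. paper disk holding sample was placed on the plate, which was incubated 24 h at 28 °C. Read-out was the inhibition zone.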

A word on the MIC: it is the least concentration at which growth counts as inhibited. Consider `CC(C)C[C@@H]1NC(=O)CN2C(=O)[C@H](CNC(=O)[C@@H](CNC(=O)/C=C/NC(=O)/C=C/C=C/CCC/C=C/CC[C@@H](C)O)NC1=O)NC2(C)C`, for which the MIC in the experiment with Staphylococcus aureus [1] was 32 µg/mL (≈ 47.6 µM); against Staphylococcus aureus [2], 8 µg/mL (≈ 11.9 µM); against Staphylococcus aureus [3] it was 16 µg/mL (≈ 23.8 µM); against Staphylococcus aureus [4], 16 µg/mL (≈ 23.8 µM); against Staphylococcus aureus [5], greater than 128 µg/mL; in the experiment on Streptococcus pneumoniae it was greater than 128 µg/mL. Moreover, the minimal inhibitory concentration (MIC) with Enterococcus faecalis was 8 µg/mL (≈ 11.9 µM); in the experiment on Bacillus subtilis [6] it was 16 µg/mL (≈ 23.8 µM); with Acinetobacter baumannii, greater than 128 µg/mL; against Escherichia coli, greater than 128 µg/mL; against Pseudomonas aeruginosa, greater than 128 µg/mL. The “diameter of the inhibition zone (DIZ)” value in the experiment on Bacillus subtilis [7] is 13.5 mm.
On to `C[C@@H](O)CC/C=C/CCC/C=C/C=C/C(=O)N/C=C/C(=O)NC[C@H]1NC(=O)[C@H](Cc2ccccc2)NC(=O)CN2C(=O)[C@H](CNC1=O)NC2(C)C`, for which the MIC against Staphylococcus aureus [1], with Staphylococcus aureus [2], with Staphylococcus aureus [3], with Staphylococcus aureus [4], in the experiment on Staphylococcus aureus [5] and against Streptococcus pneumoniae was greater than 128 µg/mL each time. Further, the minimal inhibitory concentration (MIC) in the experiment with Enterococcus faecalis is greater than 128 µg/mL; against Bacillus subtilis [6] it was 4 µg/mL (≈ 5.67 µM); against Acinetobacter baumannii, greater than 128 µg/mL; against Escherichia coli it was greater than 128 µg/mL; against Pseudomonas aeruginosa, greater than 128 µg/mL. Further, the “diameter of the inhibition zone (DIZ)” value with Bacillus subtilis [7] is listed as 15 mm.
For `O=C(O)c1cn(C2CC2)c2cc(N3CCNCC3)c(F)cc2c1=O` [CIPROFLOXACIN], the MIC was found to be 4 µg/mL (≈ 12.1 µM) with Staphylococcus aureus [1]; 32 µg/mL (≈ 96.6 µM) in the experiment with Staphylococcus aureus [3]; 1 µg/mL (≈ 3.02 µM) against Enterococcus faecalis; 0.0312 µg/mL (≈ 0.0943 µM) against Bacillus subtilis [6]; 0.25 µg/mL (≈ 0.754 µM) in the experiment on Acinetobacter baumannii; 64 µg/mL (≈ 193 µM) against Escherichia coli.
For the compound `CC[C@H](C)[C@@H]1NC(=O)[C@H]([C@@H](C)O)N2C(=O)[C@H](CNC(=O)[C@@H](CNC(=O)/C=C/NC(=O)/C=C/C=C/CCC/C=C/CC[C@@H](C)O)NC1=O)NC2(C)C`, the MIC against Staphylococcus aureus [1] is 64 µg/mL (≈ 89.4 µM); against Staphylococcus aureus [2], 16 µg/mL (≈ 22.3 µM); in the experiment on Staphylococcus aureus [3], 32 µg/mL (≈ 44.7 µM); in the experiment with Staphylococcus aureus [4] it was 32 µg/mL (≈ 44.7 µM); in the experiment on Staphylococcus aureus [5] it was 32 µg/mL (≈ 44.7 µM); against Streptococcus pneumoniae, greater than 128 µg/mL. Besides, the MIC in the experiment with Enterococcus faecalis was 64 µg/mL (≈ 89.4 µM); in the experiment on Bacillus subtilis [6], 16 µg/mL (≈ 22.3 µM); with Acinetobacter baumannii, greater than 128 µg/mL; with Escherichia coli it was greater than 128 µg/mL; against Pseudomonas aeruginosa it was greater than 128 µg/mL. Further, in the experiment with Bacillus subtilis [7], the “diameter of the inhibition zone (DIZ)” value is 13.5 mm.
Regarding `CC(C)C[C@@H]1NC(=O)CNC(=O)[C@@H](N)CNC(=O)[C@@H](CNC(=O)/C=C/NC(=O)/C=C/C=C/CCC/C=C/CC[C@@H](C)O)NC1=O`, the outcome in the experiment on Bacillus subtilis [7] was inactive.
Still for that read-out and setting: next, `C[C@@H](O)CC/C=C/CCC/C=C/C=C/C(=O)N/C=C/C(=O)NC[C@H]1NC(=O)[C@H](Cc2ccccc2)NC(=O)CNC(=O)[C@@H](N)CNC1=O`: “inactive”; `CC[C@H](C)[C@@H]1NC(=O)[C@H]([C@@H](C)O)NC(=O)[C@@H](N)CNC(=O)[C@@H](CNC(=O)/C=C/NC(=O)/C=C/C=C/CCC/C=C/CC[C@@H](C)O)NC1=O`: “inactive”.
